The structures appear in SMILES notation. Where a chain is given by its changes, count along the chain named.

As usually defined, the EC50 is the concentration at which the effect is half-maximal. As usually defined, the inhibition is how much of the control response was suppressed. A higher inhibition goes with a strong effect.

For series [1], the target named is T1, Muscarinic acetylcholine receptor M5 (Rattus norvegicus, UniProt P08911).
T1 sequence (P08911 whole entry): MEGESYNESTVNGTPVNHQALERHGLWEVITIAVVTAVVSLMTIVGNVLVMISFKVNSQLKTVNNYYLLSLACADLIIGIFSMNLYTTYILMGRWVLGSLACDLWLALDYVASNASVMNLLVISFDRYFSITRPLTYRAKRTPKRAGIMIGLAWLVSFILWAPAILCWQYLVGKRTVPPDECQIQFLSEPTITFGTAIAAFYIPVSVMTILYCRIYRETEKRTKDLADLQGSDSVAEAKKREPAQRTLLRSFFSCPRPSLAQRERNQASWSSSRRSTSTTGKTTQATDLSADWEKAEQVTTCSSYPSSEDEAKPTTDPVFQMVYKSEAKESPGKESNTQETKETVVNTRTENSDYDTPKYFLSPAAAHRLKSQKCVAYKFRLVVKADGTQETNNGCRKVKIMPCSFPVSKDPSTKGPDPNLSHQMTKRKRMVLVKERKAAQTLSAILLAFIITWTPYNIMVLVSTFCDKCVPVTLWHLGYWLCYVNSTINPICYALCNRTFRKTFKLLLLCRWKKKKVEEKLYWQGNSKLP
The series can be described thus: Activity at rat muscarinic acetylcholine receptor subtype 5 expressed in CHO cells by calcium mobilization assay. The series is classed as functional, cell-based. Put shortly: (§1)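 Muscarinic subtype selectivity by fluorescence calcium mobilization in highly expressing CHO lines with similar receptor levels; Gi/o-coupled M2 and M4 cells co-transfected with chimeric Gqi5 to couple to Ca2+ mobilization. Read-outs are PAM EC50 and ACh max response. Mean ± SEM of at least three independent determinations.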

Series [2] concerns the target T2, Muscarinic acetylcholine receptor M1 (Rattus norvegicus, UniProt P08482).
T2 sequence (P08482 whole entry): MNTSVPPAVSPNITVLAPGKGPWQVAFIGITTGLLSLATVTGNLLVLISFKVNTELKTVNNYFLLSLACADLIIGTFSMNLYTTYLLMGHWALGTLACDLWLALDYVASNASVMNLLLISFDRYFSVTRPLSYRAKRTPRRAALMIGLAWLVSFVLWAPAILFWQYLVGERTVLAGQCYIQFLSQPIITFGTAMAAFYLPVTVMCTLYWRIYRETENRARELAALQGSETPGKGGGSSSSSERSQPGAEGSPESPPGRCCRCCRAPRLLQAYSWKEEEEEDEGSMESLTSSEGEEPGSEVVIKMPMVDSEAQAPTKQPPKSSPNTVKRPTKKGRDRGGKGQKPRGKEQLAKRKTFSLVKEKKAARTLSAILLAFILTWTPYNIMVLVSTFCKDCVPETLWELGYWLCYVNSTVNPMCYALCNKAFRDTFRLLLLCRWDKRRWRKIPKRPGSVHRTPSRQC
As to the kind of experiment: Activity at rat muscarinic acetylcholine receptor subtype 1 expressed in CHO cells by calcium mobilization assay. The format is functional, cell-based. Put shortly:
as §1

The target of series [3] is T3, Muscarinic acetylcholine receptor M3 (Homo sapiens, UniProt P20309). As to the kind of experiment: Activity at human muscarinic acetylcholine receptor subtype 3 expressed in CHO cells by calcium mobilization assay acetylcholine. The format is functional, cell-based. Put shortly:
as §1
Target sequence in this assay (P20309 whole entry, looked up): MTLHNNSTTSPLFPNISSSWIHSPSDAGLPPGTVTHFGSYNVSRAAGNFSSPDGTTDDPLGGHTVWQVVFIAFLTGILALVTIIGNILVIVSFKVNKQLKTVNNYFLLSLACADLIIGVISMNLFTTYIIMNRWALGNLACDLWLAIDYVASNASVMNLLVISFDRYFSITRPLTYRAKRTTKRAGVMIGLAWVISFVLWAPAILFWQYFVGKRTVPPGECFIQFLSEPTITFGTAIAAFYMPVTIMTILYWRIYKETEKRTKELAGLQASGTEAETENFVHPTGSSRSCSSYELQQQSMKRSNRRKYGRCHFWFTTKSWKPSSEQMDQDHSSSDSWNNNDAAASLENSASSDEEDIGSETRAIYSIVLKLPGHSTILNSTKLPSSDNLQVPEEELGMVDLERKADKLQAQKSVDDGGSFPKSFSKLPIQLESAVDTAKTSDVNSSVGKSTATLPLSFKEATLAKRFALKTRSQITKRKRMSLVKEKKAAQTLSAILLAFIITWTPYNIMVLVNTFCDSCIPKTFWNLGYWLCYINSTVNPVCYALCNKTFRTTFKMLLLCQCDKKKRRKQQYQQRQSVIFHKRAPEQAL
On the technique in general: A change in cytosolic calcium serves as a functional read-out for many receptors and channels.

Series [4] is described as follows: Volume of distribution at steady state in Sprague-Dawley rat 1 mg/kg, iv administered as single dose by LC/MS/MS utilizing electrospray ionization method. The arrangement: dose 1 mg/kg, route intravenous. Particulars: in vivo, read-out: Vdss. The format is ADME, organism-based.
The target in series [5] is T3, Muscarinic acetylcholine receptor M3. As to the kind of experiment: Activity at human muscarinic acetylcholine receptor subtype 3 expressed in CHO cells by calcium mobilization assay. The format is functional, cell-based. Put shortly: as §1
Target sequence in this assay (P20309 whole entry): as the sequence (P20309 whole entry, looked up) above
Series [6] deals with Plasma. The series can be described thus: Fraction unbound in human plasma at 5 uM incubated for 4 hrs at 37 degC by equilibrium dialysis based LC/MS/MS analysis. The series is classed as ADME, cell-free. The method, boiled down: (§2)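 Fraction unbound measured in rat and human plasma and in rat brain homogenate.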
(In equilibrium dialysis free small molecules cross a membrane that holds back macromolecules.)

In series [7] the target is T4, Muscarinic acetylcholine receptor M4 (Homo sapiens, UniProt P08173).
T4 sequence (P08173 whole entry): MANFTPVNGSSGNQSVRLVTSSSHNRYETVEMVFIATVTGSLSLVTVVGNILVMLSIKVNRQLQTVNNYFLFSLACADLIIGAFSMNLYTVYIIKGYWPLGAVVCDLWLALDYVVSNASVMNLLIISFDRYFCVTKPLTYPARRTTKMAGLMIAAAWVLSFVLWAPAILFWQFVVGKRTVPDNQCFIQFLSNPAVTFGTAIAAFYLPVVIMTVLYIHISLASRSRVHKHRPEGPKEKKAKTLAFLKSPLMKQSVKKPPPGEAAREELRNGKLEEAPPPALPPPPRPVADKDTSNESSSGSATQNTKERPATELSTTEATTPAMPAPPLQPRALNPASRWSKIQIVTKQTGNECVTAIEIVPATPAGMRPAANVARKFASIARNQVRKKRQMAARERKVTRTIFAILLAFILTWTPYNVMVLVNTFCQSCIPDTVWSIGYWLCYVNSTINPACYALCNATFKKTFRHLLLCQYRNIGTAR
As to the kind of experiment: Activity at human muscarinic acetylcholine receptor subtype 4 expressed in CHO cells co-transfected with chimeric Gqi5 by calcium mobilization assay. The format is functional, cell-based. Put shortly:
as §1

In series [8] the target is Cannabinoid receptor 1 (Homo sapiens) (UniProt P21554). The series can be described thus: Displacement of radioligand from human CB1 receptor at 10 uM. Put shortly:
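Pan Labs lead profiling radioligand binding battery of 68 GPCRs, ion channels and transporters, with test compound present at 10 μM.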

Series [9] deals with T5, Muscarinic acetylcholine receptor M1 (Homo sapiens, UniProt P11229).
T5 sequence (P11229 whole entry): T2 sequence (P08482 whole entry) with V5A, S254T, S309P, K320R, G337A, V413I
As to the kind of experiment: Activity at human muscarinic acetylcholine receptor subtype 1 expressed in CHO cells by calcium mobilization assay. The format is functional, cell-based. The method, boiled down: as §1

The species entered for another series is Homo sapiens. The series can be described thus: Selectivity index, ratio of EC50 for human muscarinic acetylcholine receptor subtype 1 to EC50 for human muscarinic acetylcholine receptor subtype 5.
In series [10] the test system is Plasma. As to the kind of experiment: Fraction unbound in rat plasma at 5 uM incubated for 4 hrs at 37 degC by equilibrium dialysis based LC/MS/MS analysis. The series is classed as ADME, cell-free. Put shortly: as §2

Cannabinoid receptor 1 (Homo sapiens), sequence (P21554 whole entry): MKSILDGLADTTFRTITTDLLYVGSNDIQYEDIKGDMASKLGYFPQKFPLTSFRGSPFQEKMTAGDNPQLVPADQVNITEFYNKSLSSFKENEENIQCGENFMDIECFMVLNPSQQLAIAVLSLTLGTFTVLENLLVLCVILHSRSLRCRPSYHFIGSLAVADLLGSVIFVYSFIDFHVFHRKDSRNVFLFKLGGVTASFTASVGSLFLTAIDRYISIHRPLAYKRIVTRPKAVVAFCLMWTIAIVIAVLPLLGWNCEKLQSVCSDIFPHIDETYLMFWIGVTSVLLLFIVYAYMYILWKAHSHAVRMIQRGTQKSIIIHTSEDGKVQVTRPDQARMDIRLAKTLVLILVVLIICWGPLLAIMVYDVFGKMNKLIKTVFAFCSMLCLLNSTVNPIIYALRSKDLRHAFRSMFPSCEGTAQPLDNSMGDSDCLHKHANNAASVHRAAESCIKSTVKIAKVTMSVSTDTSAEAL

Regarding `CCN(Cc1ccccc1C(F)(F)F)C(=O)C1CCN(S(=O)(=O)c2ccc3[nH]ncc3c2)CC1`, the EC50 in series [1] is 610 nM; in series [2] it was 2000 nM; in series [5], 2100 nM; in [7], > 30000 nM; in series [9] it was 5400 nM. In series [3], the %max was 67%. For the same compound, the Vd in series [4] stood at 1.6 L/kg. The results for the Fu in the series with Plasma [6] and in the series on Plasma [10] were 0.015 and 0.014, respectively. Also, in [8], the inhibition turned out to be 50%. The Ratio EC50 in the series listed under Homo sapiens was > 10.

The values above are taken from ChEMBL document CHEMBL3352313 (J Med Chem, 2014).
